The source made the active and inactive calls. The rule behind the calls is not given here.
What was measured:
[1] = Apparent permeability across basolateral to apical side in human Caco-2 cells at 10 uM incubated for 90 mins at pH 7.4 by LC/MS analysis; format: ADME, cell-based; settings: Caco-2, pH 7.4
[2] = Apparent permeability across apical to basolateral side in human Caco-2 cells at 10 uM incubated for 90 mins at pH 7.4 by LC/MS analysis; format: ADME, cell-based; settings: Caco-2, pH 7.4
[3] = molecular target: Histone-lysine N-methyltransferase SETDB1 (Homo sapiens) (UniProt Q15047); assay: Inhibition of SETDB1 (unknown origin) using H3 1-25 peptide in presence of SAM
Method in brief: (§1)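 Radiometric methyltransferase panel in which 3H-SAM, at or below each enzyme's Km, methylates biotinylated peptide substrates. They were quenched with 7.5 M guanidine-HCl, diluted, captured on streptavidin flash plates for 1 h, and counted by scintillation.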

cells [4] = settings: Homo sapiens, MCF-10A
MOLM-13 [5] = assay: Downregulation of H3K79me2 in human MOLM-13 cells at 1 uM by immuno blot analysis; format: functional, cell-based; settings: time 3-7 day, TDE = time-dependent effect
Method in brief: (§2)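 Exponentially growing Molm13 cells were plated at 2 × 10^5 per well in 2 ml and exposed to 1 μM compound or DMSO for the indicated times. Extracted histones (3 μg) were run on 10% Bis-Tris gels and transferred to nitrocellulose. Blots were probed with primary antibody (1:1000 in 5% milk/TBS-T), then anti-rabbit secondary, with chemiluminescent detection.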

[6] = molecular target: Histone-lysine N-methyltransferase SETD7 (Homo sapiens) (UniProt Q8WTS6); assay: Inhibition of SETD7 (unknown origin) using H3 1-25 peptide in presence of SAM; method in brief: as §1
[7] = molecular target: DNA (cytosine-5)-methyltransferase 1 (Homo sapiens) (UniProt P26358); assay: Inhibition of DNMT1 (unknown origin) using ds-DNA peptide in presence of SAM; method in brief: as §1
Sequence of DNA (cytosine-5)-methyltransferase 1 (Homo sapiens) (P26358 whole entry): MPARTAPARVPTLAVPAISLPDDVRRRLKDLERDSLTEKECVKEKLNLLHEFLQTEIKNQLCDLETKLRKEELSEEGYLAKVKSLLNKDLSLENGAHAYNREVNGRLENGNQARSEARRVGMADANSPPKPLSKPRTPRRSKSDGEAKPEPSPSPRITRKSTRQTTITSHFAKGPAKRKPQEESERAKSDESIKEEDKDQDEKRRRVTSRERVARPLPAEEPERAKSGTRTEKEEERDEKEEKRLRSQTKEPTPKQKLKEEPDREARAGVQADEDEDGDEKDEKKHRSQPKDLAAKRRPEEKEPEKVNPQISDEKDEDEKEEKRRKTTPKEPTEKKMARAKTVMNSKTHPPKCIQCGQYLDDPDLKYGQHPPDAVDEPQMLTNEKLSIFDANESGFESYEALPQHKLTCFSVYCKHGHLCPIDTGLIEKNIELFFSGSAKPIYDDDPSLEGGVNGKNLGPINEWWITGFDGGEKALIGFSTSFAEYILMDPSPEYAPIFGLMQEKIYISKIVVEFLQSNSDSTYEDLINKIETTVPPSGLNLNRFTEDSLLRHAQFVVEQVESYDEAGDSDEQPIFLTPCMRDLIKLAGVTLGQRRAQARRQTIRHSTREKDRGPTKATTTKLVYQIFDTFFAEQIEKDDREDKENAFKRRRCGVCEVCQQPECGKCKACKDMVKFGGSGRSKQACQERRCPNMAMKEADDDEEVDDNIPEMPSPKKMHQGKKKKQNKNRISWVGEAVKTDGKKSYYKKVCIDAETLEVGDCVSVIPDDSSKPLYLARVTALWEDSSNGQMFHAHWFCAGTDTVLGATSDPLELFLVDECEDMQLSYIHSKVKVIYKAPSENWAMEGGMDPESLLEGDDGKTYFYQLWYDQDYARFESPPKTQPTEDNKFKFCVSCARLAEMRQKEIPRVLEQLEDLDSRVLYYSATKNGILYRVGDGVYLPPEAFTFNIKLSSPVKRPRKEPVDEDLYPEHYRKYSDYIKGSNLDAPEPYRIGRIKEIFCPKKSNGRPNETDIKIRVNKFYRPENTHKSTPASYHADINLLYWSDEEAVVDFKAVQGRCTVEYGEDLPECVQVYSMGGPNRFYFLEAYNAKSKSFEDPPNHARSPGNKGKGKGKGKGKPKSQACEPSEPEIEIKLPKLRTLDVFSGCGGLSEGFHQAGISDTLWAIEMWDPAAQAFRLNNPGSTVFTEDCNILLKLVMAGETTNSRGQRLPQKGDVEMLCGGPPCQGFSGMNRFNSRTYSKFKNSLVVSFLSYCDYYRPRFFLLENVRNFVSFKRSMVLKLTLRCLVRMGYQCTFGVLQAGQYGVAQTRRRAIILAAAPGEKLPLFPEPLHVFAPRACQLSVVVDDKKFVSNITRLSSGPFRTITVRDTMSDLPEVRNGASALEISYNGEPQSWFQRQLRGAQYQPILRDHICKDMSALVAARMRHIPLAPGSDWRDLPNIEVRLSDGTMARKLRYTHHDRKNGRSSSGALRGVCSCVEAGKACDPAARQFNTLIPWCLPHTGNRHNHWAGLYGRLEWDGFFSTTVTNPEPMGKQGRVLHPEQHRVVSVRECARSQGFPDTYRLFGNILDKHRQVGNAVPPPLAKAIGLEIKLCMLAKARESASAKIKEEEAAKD

cells [8] = settings: Homo sapiens, A-431
Homo sapiens [9] = species on record: Homo sapiens; assay: Inhibition of PRC2 (unknown origin) using H3 21-44 peptide in presence of SAM; method in brief: as §1
[10] = molecular target: Histone-lysine N-methyltransferase SUV39H2 (Homo sapiens) (UniProt Q9H5I1); assay: Inhibition of SUV39H2 (unknown origin) using H3 1-25 peptide in presence of SAM; method in brief: as §1
MV4-11 = assay: Downregulation of H3K79me2 in human MV4-11 cells habouring MLL/AF4 fusion protein measured upto 48 hrs by immuno blot analysis; format: functional, cell-based
MOLM-13 [11] = assay: Downregulation of H3K79me2 in human MOLM-13 cells measured for 3 to 7 days by immuno blot analysis; format: functional, cell-based; settings: dose 1.0 µM, time 3-7 day; method in brief: as §2
[12] = molecular target: Histone-lysine N-methyltransferase EHMT2 (Homo sapiens) (UniProt Q96KQ7); assay: Inhibition of G9a (unknown origin) using H3 1-25 peptide in presence of SAM; method in brief: as §1
Sequence of Histone-lysine N-methyltransferase EHMT2 (Homo sapiens) (Q96KQ7 whole entry): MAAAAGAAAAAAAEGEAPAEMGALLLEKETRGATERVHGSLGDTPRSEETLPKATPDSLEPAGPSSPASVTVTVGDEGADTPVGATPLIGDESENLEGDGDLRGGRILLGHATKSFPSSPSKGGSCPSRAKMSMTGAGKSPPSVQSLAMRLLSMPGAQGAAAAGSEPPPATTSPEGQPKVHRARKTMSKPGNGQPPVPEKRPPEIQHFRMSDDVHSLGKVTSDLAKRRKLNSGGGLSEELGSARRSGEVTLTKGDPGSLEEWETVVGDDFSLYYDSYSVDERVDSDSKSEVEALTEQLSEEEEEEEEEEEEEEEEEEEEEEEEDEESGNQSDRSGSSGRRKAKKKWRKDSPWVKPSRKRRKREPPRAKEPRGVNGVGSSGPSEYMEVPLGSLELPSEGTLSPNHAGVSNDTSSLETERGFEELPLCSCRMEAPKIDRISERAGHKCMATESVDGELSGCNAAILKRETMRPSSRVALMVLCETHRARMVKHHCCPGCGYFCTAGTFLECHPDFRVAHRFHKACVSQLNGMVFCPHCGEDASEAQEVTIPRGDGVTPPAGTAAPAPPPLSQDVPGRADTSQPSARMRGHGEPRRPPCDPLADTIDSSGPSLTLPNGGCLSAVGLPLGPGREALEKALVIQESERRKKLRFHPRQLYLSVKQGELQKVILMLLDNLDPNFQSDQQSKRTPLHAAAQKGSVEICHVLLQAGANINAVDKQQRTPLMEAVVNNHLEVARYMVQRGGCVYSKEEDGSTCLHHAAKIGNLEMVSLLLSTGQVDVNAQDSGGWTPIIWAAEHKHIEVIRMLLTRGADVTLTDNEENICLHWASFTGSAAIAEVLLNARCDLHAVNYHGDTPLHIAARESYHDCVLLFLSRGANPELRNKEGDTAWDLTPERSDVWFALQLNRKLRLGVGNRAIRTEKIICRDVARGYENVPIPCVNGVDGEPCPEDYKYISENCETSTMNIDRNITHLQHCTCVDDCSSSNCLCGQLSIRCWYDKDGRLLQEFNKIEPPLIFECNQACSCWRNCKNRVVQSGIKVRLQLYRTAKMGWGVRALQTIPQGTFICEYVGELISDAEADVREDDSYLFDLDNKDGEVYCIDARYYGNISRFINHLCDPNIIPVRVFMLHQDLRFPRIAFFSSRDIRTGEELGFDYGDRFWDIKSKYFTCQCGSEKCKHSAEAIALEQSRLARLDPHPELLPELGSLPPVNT

[13] = molecular target: Histone-lysine N-methyltransferase KMT5B (Homo sapiens) (UniProt Q4FZB7); assay: Inhibition of […] (unknown origin) using H4 K20Me1 peptide in presence of SAM; method in brief: as §1
[14] = molecular target: Histone-lysine N-methyltransferase KMT5C (Homo sapiens) (UniProt Q86Y97); assay: Inhibition of SUV420H2 (unknown origin) using H4 K20Me1 peptide in presence of SAM; method in brief: as §1
[15] = molecular target: N-lysine methyltransferase KMT5A (Homo sapiens) (UniProt Q9NQR1); assay: Inhibition of SETD8 (unknown origin) using […] in presence of SAM; method in brief: as §1
[16] = molecular target: T1, Protein arginine N-methyltransferase 5 (Homo sapiens, UniProt O14744); assay: Inhibition of human PRMT5; method in brief: as §1
T1 sequence (O14744 whole entry): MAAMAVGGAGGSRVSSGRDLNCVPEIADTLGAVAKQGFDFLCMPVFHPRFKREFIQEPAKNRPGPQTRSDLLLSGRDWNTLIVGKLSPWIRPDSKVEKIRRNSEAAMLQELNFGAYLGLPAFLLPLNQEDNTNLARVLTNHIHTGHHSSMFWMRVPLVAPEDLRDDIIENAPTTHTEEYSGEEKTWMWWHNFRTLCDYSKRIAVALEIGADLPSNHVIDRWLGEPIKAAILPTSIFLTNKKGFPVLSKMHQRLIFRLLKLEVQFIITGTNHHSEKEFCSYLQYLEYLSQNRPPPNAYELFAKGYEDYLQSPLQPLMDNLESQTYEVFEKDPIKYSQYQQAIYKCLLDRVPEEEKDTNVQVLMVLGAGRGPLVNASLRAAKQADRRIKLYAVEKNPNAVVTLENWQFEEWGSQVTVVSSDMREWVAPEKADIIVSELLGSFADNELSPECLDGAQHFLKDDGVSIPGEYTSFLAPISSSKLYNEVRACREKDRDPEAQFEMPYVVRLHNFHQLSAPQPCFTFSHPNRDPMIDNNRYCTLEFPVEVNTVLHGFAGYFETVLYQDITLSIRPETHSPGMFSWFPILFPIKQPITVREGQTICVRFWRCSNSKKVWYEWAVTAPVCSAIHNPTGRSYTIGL

[17] = molecular target: Protein arginine N-methyltransferase 3 (Homo sapiens) (UniProt O60678); assay: Inhibition of PRMT3 (unknown origin) using H3 1-24 peptide in presence of SAM; method in brief: as §1
[18] = molecular target: Histone-lysine N-methyltransferase EHMT1 (Homo sapiens) (UniProt Q9H9B1); assay: Inhibition of EHMT1 (unknown origin) using H3 1-25 peptide in presence of SAM; method in brief: as §1
[19] = molecular target: T1, Protein arginine N-methyltransferase 5; assay: Inhibition of PRMT5 (unknown origin) using H4 1-24 peptide in presence of SAM; method in brief: as §1
[20] = molecular target: Histone-lysine N-methyltransferase 2A (Homo sapiens) (UniProt Q03164); assay: Inhibition of MLL (unknown origin) using H3 1-25 peptide in presence of SAM; method in brief: as §1
[21] = molecular target: T2, Histone-lysine N-methyltransferase, H3 lysine-79 specific (Homo sapiens, UniProt Q8TEK3); assay: Binding affinity to recombinant N-terminal DOT1L (1 to 420 residues) (unknown origin) expressed in Escherichia coli (DE3) assessed as dissociation constant by SPR analysis
T2 sequence (Q8TEK3 whole entry, the tested form may be a part): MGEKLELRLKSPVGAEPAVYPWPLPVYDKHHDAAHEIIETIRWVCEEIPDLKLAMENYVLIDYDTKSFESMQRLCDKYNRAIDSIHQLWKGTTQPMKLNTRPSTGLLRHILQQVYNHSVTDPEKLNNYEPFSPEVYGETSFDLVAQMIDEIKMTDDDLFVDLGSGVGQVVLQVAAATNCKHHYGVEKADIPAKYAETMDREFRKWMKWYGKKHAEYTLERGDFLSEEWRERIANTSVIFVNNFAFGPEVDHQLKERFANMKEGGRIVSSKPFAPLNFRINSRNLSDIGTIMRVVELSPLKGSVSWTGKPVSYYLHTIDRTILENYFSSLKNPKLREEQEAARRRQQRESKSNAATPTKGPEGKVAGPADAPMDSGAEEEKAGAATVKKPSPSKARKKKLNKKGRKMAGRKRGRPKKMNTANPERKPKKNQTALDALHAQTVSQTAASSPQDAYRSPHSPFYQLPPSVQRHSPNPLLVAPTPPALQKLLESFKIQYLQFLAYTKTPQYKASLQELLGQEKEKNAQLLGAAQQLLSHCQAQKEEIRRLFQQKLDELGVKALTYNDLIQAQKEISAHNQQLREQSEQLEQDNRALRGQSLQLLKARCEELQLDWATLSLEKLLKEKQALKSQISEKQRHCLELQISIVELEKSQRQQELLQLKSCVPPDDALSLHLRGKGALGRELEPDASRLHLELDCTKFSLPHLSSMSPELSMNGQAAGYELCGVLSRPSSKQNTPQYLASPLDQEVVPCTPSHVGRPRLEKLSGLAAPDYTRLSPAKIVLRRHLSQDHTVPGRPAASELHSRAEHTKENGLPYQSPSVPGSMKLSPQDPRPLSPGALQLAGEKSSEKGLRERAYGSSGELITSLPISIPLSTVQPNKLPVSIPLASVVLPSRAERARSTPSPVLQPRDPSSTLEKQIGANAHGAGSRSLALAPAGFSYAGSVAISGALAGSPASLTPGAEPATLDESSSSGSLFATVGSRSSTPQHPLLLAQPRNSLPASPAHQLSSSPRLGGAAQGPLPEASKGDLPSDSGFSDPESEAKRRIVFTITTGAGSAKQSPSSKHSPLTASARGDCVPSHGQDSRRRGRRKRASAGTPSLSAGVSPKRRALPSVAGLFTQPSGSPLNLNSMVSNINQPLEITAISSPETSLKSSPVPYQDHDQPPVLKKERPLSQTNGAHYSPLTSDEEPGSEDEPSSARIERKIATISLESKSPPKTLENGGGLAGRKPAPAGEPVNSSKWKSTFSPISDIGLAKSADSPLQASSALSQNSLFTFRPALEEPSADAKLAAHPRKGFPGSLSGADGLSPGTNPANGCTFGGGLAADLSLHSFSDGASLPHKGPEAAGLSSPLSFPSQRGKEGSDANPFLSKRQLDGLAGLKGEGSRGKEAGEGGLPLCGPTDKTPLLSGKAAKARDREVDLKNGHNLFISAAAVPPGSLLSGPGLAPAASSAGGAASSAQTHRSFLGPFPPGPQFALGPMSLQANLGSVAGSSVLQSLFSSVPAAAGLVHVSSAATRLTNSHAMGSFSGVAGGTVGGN

Rattus norvegicus [22] = species on record: Rattus norvegicus; assay: Inhibition of rat central GABAA receptor at 1 uM by muscimol radioligand binding assay relative to control
Rattus norvegicus [23] = species on record: Rattus norvegicus; assay: Inhibition of rat Calcium 2 channel L, dihydropyridine site at 1 uM relative to control
[24] = molecular target: Histamine H1 receptor (Homo sapiens) (UniProt P35367); assay: Inhibition of human histamine H1 receptor at 1 uM relative to control
[25] = molecular target: T2, Histone-lysine N-methyltransferase, H3 lysine-79 specific; assay: Binding affinity to recombinant N-terminal DOT1L (1 to 420 residues) (unknown origin) expressed in Escherichia coli (DE3) assessed as dissociation constant by surface plasmon resonance assay
MOLM-13 [26] = assay: Inhibition of HOXA9 level in human MOLM-13 cells at 1 uM measured after 7 days by SYBR green staining based PCR analysis; format: functional, cell-based; settings: time 7.0 day
Method in brief: (§3)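 RNA was extracted with Qiazol and reverse-transcribed. SYBR green qPCR used gene-specific primer pairs for HOXA9 and Meis1.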

[27] = molecular target: D(1A) dopamine receptor (Homo sapiens) (UniProt P21728); assay: Inhibition of human dopamine D1 receptor at 1 uM relative to control
[28] = molecular target: Adenosine receptor A2a (Homo sapiens) (UniProt P29274); assay: Inhibition of human Adenosine 2A receptor at 1 uM relative to control
[29] = molecular target: Beta-2 adrenergic receptor (Homo sapiens) (UniProt P07550); assay: Inhibition of human Adrenergic beta 2 receptor at 1 uM relative to control
Homo sapiens [30] = species on record: Homo sapiens; assay: Inhibition of human nicotinic acetylcholine alpha at 1 uM relative to control
[31] = molecular target: Alpha-1A adrenergic receptor (Rattus norvegicus) (UniProt P43140); assay: Inhibition of rat Adrenergic alpha 1A receptor at 1 uM relative to control
[32] = molecular target: Alpha-1B adrenergic receptor (Rattus norvegicus) (UniProt P15823); assay: Inhibition of rat Adrenergic alpha 1B receptor at 1 uM relative to control
[33] = molecular target: Sigma non-opioid intracellular receptor 1 (Homo sapiens) (UniProt Q99720); assay: Inhibition of human sigma 1 receptor at 1 uM relative to control
[34] = molecular target: D(2) dopamine receptor (Homo sapiens) (UniProt P14416); assay: Inhibition of human dopamine D2s receptor at 1 uM relative to control
[35] = molecular target: Alpha-2A adrenergic receptor (Homo sapiens) (UniProt P08913); assay: Inhibition of human Adrenergic alpha 2A receptor at 1 uM relative to control
Cord blood cell [36] = assay: Cytotoxicity against human Cord blood cell habouring MIL-AF9 fusion protein assessed as reduction in cell viability at 1 to 5 uM incubated for 14 days by resazurin dye based […] assay; format: functional; settings: dose 1-5 µM, time 14.0 day
Method in brief: (§4)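 Transformed human cord blood cells were cultured with DMSO or inhibitor at 1 and 5 μM for 14 days. Resazurin (0.1 mg ml−1) was added for 4 h and resorufin fluorescence was read. Data are from at least two independent experiments, each with three repeats, shown as s.e. of the mean.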

Cord blood cell [37] = assay: Cytotoxicity against human Cord blood cell habouring TLS-ERG fusion protein assessed as reduction in cell viability at 1 to 5 uM incubated for 14 days by resazurin dye based […] assay; format: functional; settings: dose 1-5 µM, time 14.0 day; method in brief: as §4
[38] = molecular target: Glutamate NMDA receptor (Rattus norvegicus) (UniProt P35439+Q00959+Q00960+Q00961+Q62645+Q8VHN2+Q9R1M7); assay: Inhibition of rat NMDA glutamate receptor at 1 uM relative to control; format: protein-complex assay
[39] = molecular target: Sodium-dependent noradrenaline transporter (Homo sapiens) (UniProt P23975); assay: Inhibition of human norepinephrine transporter at 1 uM relative to control
Homo sapiens [40] = species on record: Homo sapiens; assay: Inhibition of human nicotinic acetylcholine at 1 uM relative to control
[41] = molecular target: Adenosine receptor A1 (Homo sapiens) (UniProt P30542); assay: Inhibition of human Adenosine A1 receptor at 1 uM relative to control
Rattus norvegicus [42] = species on record: Rattus norvegicus; assay: Inhibition of rat central imidazoline receptor 2 at 1 uM relative to control
[43] = molecular target: Beta-1 adrenergic receptor (Homo sapiens) (UniProt P08588); assay: Inhibition of human Adrenergic beta1 receptor at 1 uM relative to control
hERG (KCNH2) = hERG (KCNH2) (Homo sapiens, UniProt Q12809); assay: Inhibition of human ERG at 1 uM relative to control; format: toxicity
Rattus norvegicus [44] = species on record: Rattus norvegicus; assay: Inhibition of rat central GABAA receptor at 1 uM by flunitrazepam radioligand binding assay relative to control
MOLM-13 [45] = assay: Inhibition of Meis1 level in human MOLM-13 cells at 1 uM measured after 7 days by SYBR green staining based PCR analysis; format: functional, cell-based; settings: time 7.0 day; method in brief: as §3
[46] = molecular target: 5-hydroxytryptamine receptor 2B (Homo sapiens) (UniProt P41595); assay: Inhibition of human 5HT2B receptor at 1 uM relative to control
[47] = molecular target: Prostaglandin E2 receptor EP4 subtype (Homo sapiens) (UniProt P35408); assay: Inhibition of human EP4 receptor at 1 uM relative to control
[48] = molecular target: Cannabinoid receptor 1 (Homo sapiens) (UniProt P21554); assay: Inhibition of human CB1R at 1 uM relative to control
[49] = molecular target: Mu-type opioid receptor (Homo sapiens) (UniProt P35372); assay: Inhibition of human MOP receptor at 1 uM relative to control
[50] = molecular target: Muscarinic acetylcholine receptor M2 (Homo sapiens) (UniProt P08172); assay: Inhibition of human muscarinic acetylcholine M2 receptor at 1 uM relative to control
[51] = molecular target: Muscarinic acetylcholine receptor M3 (Homo sapiens) (UniProt P20309); assay: Inhibition of human muscarinic acetylcholine M3 receptor at 1 uM relative to control

C[C@H]1O[C@@H](O[C@H]2[C@@H](O)C[C@H](O[C@H]3[C@@H](O)C[C@H](O[C@H]4CC[C@@]5(C)[C@H](CC[C@@H]6[C@@H]5C[C@@H](O)[C@]5(C)[C@@H](C7=CC(=O)OC7)CC[C@]65O)C4)O[C@@H]3C)O[C@@H]2C)C[C@H](O)[C@@H]1O [DIGOXIN]
Papp B→A at 1.5 h, 10 µM [1]: 13.2 ×10⁻⁶ cm/s | Papp A→B at 1.5 h, 10 µM [2]: 0.4 ×10⁻⁶ cm/s

CC(C)N(CCCNC(=O)Nc1ccc(C(C)(C)C)cc1)C[C@H]1O[C@@H](n2ccc3c(N)ncnc32)[C@H](O)[C@@H]1O
inhibition [3]: inactive | IC50 (cells [4]): 84 nM | Papp B→A at 1.5 h, 10 µM [1]: 5.4 ×10⁻⁶ cm/s | Activity (MOLM-13 [5]): Tde | inhibition [6]: inactive | inhibition [7]: inactive | IC50 (cells [8]): 264 nM | inhibition (Homo sapiens [9]): inactive | inhibition [10]: inactive | Activity (MV4-11): Active | Activity (MOLM-13 [11]): Dose-Dependent Effect | inhibition [12]: inactive | inhibition [13]: inactive | inhibition [14]: inactive | inhibition [15]: inactive | IC50 [16]: 500 nM | inhibition [17]: inactive | inhibition [18]: inactive | inhibition [19]: inactive | inhibition [20]: inactive

COCCc1ccc(OCC(O)CNC(C)C)cc1 (stereo unspecified) [METOPROLOL]
Papp B→A at 1.5 h, 10 µM [1]: 31.1 ×10⁻⁶ cm/s | Papp A→B at 1.5 h, 10 µM [2]: 68.2 ×10⁻⁶ cm/s

CC(C)N(CCCNC(=O)Nc1ccc(C(C)(C)C)cc1)C[C@H]1O[C@@H](n2cc(Br)c3c(N)ncnc32)[C@H](O)[C@@H]1O
Kd [21]: 0.0561 nM | inhibition (Rattus norvegicus [22]): 19% | inhibition (Rattus norvegicus [23]): 2% | inhibition [3]: inactive | inhibition [24]: -1% | Kd [25]: 0.06 nM | inhibition (MOLM-13 [26]): Active | inhibition [27]: 7% | inhibition [28]: 0% | IC50 (cells [4]): 8.8 nM | inhibition [29]: -1% | inhibition (Homo sapiens [30]): -1% | Papp B→A at 1.5 h, 10 µM [1]: 10.6 ×10⁻⁶ cm/s | inhibition [31]: 22% | Activity (MOLM-13 [5]): Tde | inhibition [32]: 17% | Papp A→B at 1.5 h, 10 µM [2]: 5.7 ×10⁻⁶ cm/s | inhibition [33]: -10% | inhibition [6]: inactive | inhibition [34]: -3% | inhibition [7]: inactive | IC50 (cells [8]): 2.65 nM | inhibition [35]: 7% | inhibition (Homo sapiens [9]): inactive | Activity (Cord blood cell [36]): Active | Activity (Cord blood cell [37]): inactive | inhibition [10]: inactive | inhibition [38]: 0% | inhibition [39]: 13% | Activity (MV4-11): Active | inhibition (Homo sapiens [40]): 13% | inhibition [41]: -4% | inhibition (Rattus norvegicus [42]): 10% | inhibition [43]: -1% | Activity (MOLM-13 [11]): Dose-Dependent Effect | inhibition at 1 µM (hERG (KCNH2)): -15% | inhibition [12]: inactive | inhibition [13]: inactive | inhibition (Rattus norvegicus [44]): 8% | inhibition (MOLM-13 [45]): Active | inhibition [14]: inactive | inhibition [15]: inactive | inhibition [46]: 8% | inhibition [17]: inactive | inhibition [18]: inactive | inhibition [47]: -5% | inhibition [48]: 5% | inhibition [19]: inactive | inhibition [49]: -3% | inhibition [50]: 7% | inhibition [51]: 19% | inhibition [20]: inactive

Reference: ChEMBL document CHEMBL5653612, “Catalytic site remodelling of the DOT1L methyltransferase by selective inhibitors” (Nat Commun, 2012)
